According to ChEMBL document CHEMBL4130468, “Furostane Series Asterosaponins and Other Unusual Steroid Oligoglycosides from the Tropical Starfish Pentaceraster regulus” (J Nat Prod, 2017):
Activity calls are given as the source filed them. The calls are words filed in the database; no cut-off is given here.

Tests used:
RAW264.7 [1] = experiment: Induction of ROS generation in mouse RAW264.7 cells at 5 uM after 24 hrs by H2DCFDA probe based fluorescence assay; assay type: functional, cell-based
Summary of the method: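 Adhered RAW 264.7 macrophages (2 h, 37 °C, 5% CO2) exposed to compounds at 5 μM without LPS for 24 h, compared with untreated cells. 2,7-Dichlorodihydrofluorescein diacetate added (final 10 μM) for an additional 10 min at 37 °C. Dichlorofluorescein fluorescence measured at λex/λem 485/518 nm. At least triplicate.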

RAW264.7 [2] = experiment: Cytotoxicity against mouse RAW264.7 cells assessed as reduction in cell viability after 24 hrs by MTS assay; assay type: functional, cell-based; conditions: RAW264.7, 24 h
Summary of the method: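 RAW 264.7 murine macrophages (DMEM, 10% FBS, 37 °C, 5% CO2) seeded 6 × 10^3 cells/well and cultured 2 h. Medium then replaced with compound-containing medium (1.25−10.0 μM range), 24 h exposure. MTS reagent added, formazan read 2 h later at 492 nm with 690 nm background. IC50 reported; at least triplicate, mean ± SD.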

RAW264.7 [3] = experiment: Immunomodulatory activity in mouse RAW264.7 cells assessed as inhibition of LPS-induced ROS level at 5 uM after 24 hrs by H2DCFDA probe based fluorescence assay relative to control; assay type: functional; conditions: RAW264.7, 24 h
Summary of the method: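 RAW 264.7 macrophages allowed to adhere 2 h at 37 °C, 5% CO2, then given compounds (5 μM) co-incubated with E. coli serotype 055:B5 LPS (1.0 μg/mL) for 24 h. DCFH-DA then added (final 10 μM) for 10 min at 37 °C. Fluorescence read at 485/518 nm; % reduction of LPS-induced ROS. At least triplicate, mean ± SD.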

SMILES | Activity (RAW264.7 [1]) | IC50 (RAW264.7 [2]) | inhibition at 5 µM (RAW264.7 [3])
CC(C)CC(=O)C[C@](C)(O)[C@H]1CC[C@H]2[C@@H]3C[C@H](O[C@@H]4O[C@H](C)[C@@H](O)[C@H](O[C@@H]5OC[C@@H](O[C@@H]6O[C@H](CO)[C@@H](O)[C@H](O)[C@H]6O[C@@H]6O[C@H](C)[C@H](O)[C@H](O)[C@H]6O)[C@H](O)[C@H]5O[C@@H]5O[C@H](C)[C@@H](O)[C@H](O)[C@H]5O)[C@H]4O)[C@H]4C[C@@H](OS(=O)(=O)O)CC[C@]4(C)C3=CC[C@@]21C | inactive |  | 
CC(=O)[C@H]1CC[C@H]2[C@@H]3C[C@H](O[C@@H]4O[C@H](C)[C@@H](O)[C@H](O[C@@H]5OC[C@@H](O[C@@H]6O[C@H](CO)[C@H](O)[C@H](O)[C@H]6O[C@@H]6O[C@H](C)[C@H](O)[C@H](O)[C@H]6O)[C@H](O)[C@H]5O[C@@H]5O[C@H](C)[C@@H](O)[C@H](O)[C@H]5O)[C@H]4O)[C@H]4C[C@@H](OS(=O)(=O)O)CC[C@]4(C)C3=CC[C@]12C | inactive | 1.25 to 10 µM | 
CC(C)[C@H](C)[C@@H]1O[C@H]1[C@](C)(O)[C@H]1[C@@H](O)C[C@H]2[C@@H]3C[C@H](O[C@@H]4O[C@H](C)[C@@H](O)[C@H](O[C@@H]5O[C@H](C)[C@@H](O[C@@H]6O[C@H](CO)[C@@H](O)[C@H](O)[C@H]6O[C@@H]6O[C@H](C)[C@H](O)[C@H](O)[C@H]6O)[C@H](O)[C@H]5O[C@@H]5O[C@H](C)[C@@H](O)[C@H](O)[C@H]5O)[C@H]4O)[C@H]4C[C@@H](OS(=O)(=O)O)CC[C@]4(C)C3=CC[C@]12C | inactive | 6.4 µM | 
CC(=O)[C@H]1CC[C@H]2[C@@H]3C[C@H](O[C@@H]4O[C@H](C)[C@@H](O)[C@H](O[C@@H]5OC[C@@H](O[C@@H]6O[C@H](C)[C@@H](O)[C@H](O)[C@H]6O[C@@H]6O[C@H](C)[C@H](O)[C@H](O)[C@H]6O)[C@H](O)[C@H]5O[C@@H]5O[C@H](C)[C@@H](O)[C@H](O)[C@H]5O)[C@H]4O)[C@H]4C[C@@H](OS(=O)(=O)O)CC[C@]4(C)C3=CC[C@]12C | inactive | 1.25 to 10 µM | 
CC(C)=CC[C@H](O)[C@](C)(O)[C@H]1CC[C@H]2[C@@H]3C[C@H](O[C@@H]4O[C@H](C)[C@@H](O)[C@H](O[C@@H]5OC[C@@H](O[C@@H]6O[C@H](C)[C@@H](O)[C@H](O)[C@H]6O[C@@H]6O[C@H](C)[C@H](O)[C@H](O)[C@H]6O)[C@H](O)[C@H]5O[C@@H]5O[C@H](C)[C@@H](O)[C@H](O)[C@H]5O)[C@H]4O)[C@H]4C[C@@H](OS(=O)(=O)O)CC[C@]4(C)C3=CC[C@]12C | inactive |  | 
CC(C)C(C)[C@H](O)[C@@H]1O[C@H]2C[C@H]3[C@@H]4C[C@H](O[C@@H]5O[C@H](C)[C@@H](O)[C@H](O[C@@H]6O[C@H](C)[C@@H](O[C@@H]7O[C@H](CO)[C@@H](O)[C@H](O)[C@H]7O[C@@H]7O[C@H](C)[C@H](O)[C@H](O)[C@H]7O)[C@H](O)[C@H]6O[C@@H]6O[C@H](C)[C@@H](O)[C@H](O)[C@H]6O)[C@H]5O)[C@H]5C[C@@H](OS(=O)(=O)O)CC[C@]5(C)C4=CC[C@]3(C)[C@H]2[C@@]1(C)O (stereo partly specified) | inactive | 1.25 to 10 µM | 
CC(C)CCC(=O)[C@](C)(O)[C@H]1CC[C@H]2[C@@H]3C[C@H](O[C@@H]4O[C@H](C)[C@@H](O)[C@H](O[C@@H]5OC[C@@H](O[C@@H]6O[C@H](C)[C@@H](O)[C@H](O)[C@H]6O[C@@H]6O[C@H](C)[C@H](O)[C@H](O)[C@H]6O)[C@H](O)[C@H]5O[C@@H]5O[C@H](C)[C@@H](O)[C@H](O)[C@H]5O)[C@H]4O)[C@H]4C[C@@H](OS(=O)(=O)O)CC[C@]4(C)C3=CC[C@@]21C | inactive |  | 55%
CC(C)CC[C@H](O)[C@](C)(O)[C@H]1CC[C@H]2[C@@H]3C[C@H](O[C@@H]4O[C@H](C)[C@@H](O)[C@H](O[C@@H]5OC[C@@H](O[C@@H]6O[C@H](C)[C@@H](O)[C@H](O)[C@H]6O[C@@H]6O[C@H](C)[C@H](O)[C@H](O)[C@H]6O)[C@H](O)[C@H]5O[C@@H]5O[C@H](C)[C@@H](O)[C@H](O)[C@H]5O)[C@H]4O)[C@H]4C[C@@H](OS(=O)(=O)O)CC[C@]4(C)C3=CC[C@]12C | inactive | 1.25 to 10 µM | 28%
C[C@H]1O[C@@H](O[C@H]2[C@H](O[C@@H]3CO[C@@H](O[C@@H]4[C@@H](O)[C@H](O[C@H]5C[C@@H]6C(=CC[C@@]7(C)[C@H]6CC[C@@H]7[C@@](C)(O)C(=O)/C=C/C(C)(C)O)[C@@]6(C)CC[C@H](OS(=O)(=O)O)C[C@H]56)O[C@H](C)[C@H]4O)[C@H](O[C@@H]4O[C@H](C)[C@@H](O)[C@H](O)[C@H]4O)[C@H]3O)O[C@H](C)[C@@H](O)[C@@H]2O)[C@H](O)[C@@H](O)[C@H]1O | inactive | 1.25 to 10 µM | 
CC(C)CC(=O)C[C@](C)(O)[C@H]1CC[C@H]2[C@@H]3C[C@H](O[C@@H]4O[C@H](C)[C@@H](O)[C@H](O[C@@H]5OC[C@@H](O[C@@H]6O[C@H](CO)[C@H](O)[C@H](O)[C@H]6O[C@@H]6O[C@H](C)[C@H](O)[C@H](O)[C@H]6O)[C@H](O)[C@H]5O[C@@H]5O[C@H](C)[C@@H](O)[C@H](O)[C@H]5O)[C@H]4O)[C@H]4C[C@@H](OS(=O)(=O)O)CC[C@]4(C)C3=CC[C@@]21C | inactive | 7 µM | 
CCC(C)[C@H](O)[C@@H]1O[C@H]2C[C@H]3[C@@H]4C[C@H](O[C@@H]5O[C@H](C)[C@@H](O)[C@H](O[C@@H]6O[C@H](C)[C@@H](O[C@@H]7O[C@H](CO)[C@@H](O)[C@H](O)[C@H]7O[C@@H]7O[C@H](C)[C@H](O)[C@H](O)[C@H]7O)[C@H](O)[C@H]6O[C@@H]6O[C@H](C)[C@@H](O)[C@H](O)[C@H]6O)[C@H]5O)[C@H]5C[C@@H](OS(=O)(=O)O)CC[C@]5(C)C4=CC[C@]3(C)[C@H]2[C@@]1(C)O (stereo partly specified) | inactive |  | 40%
